The record followed here is ChEMBL document CHEMBL3352075, “Discovery of potent 1H-imidazo[4,5-b]pyridine-based c-Met kinase inhibitors via mechanism-directed structural optimization” (Bioorg Med Chem Lett, 2015).

Molecules are shown by their SMILES. Some results are limits rather than exact numbers.

In experiment [1] the target is Fibroblast growth factor receptor 1 (Homo sapiens) (UniProt P11362). The following applies: 10 nM.
Experiment [2] can be described thus: Antiproliferative activity against human EBC1 cells after 72 hrs by sulforhodamine B assay. To be noted: EBC-1, 72 h. (In SRB staining, fixed cells bind dye roughly in proportion to their protein.)
The target in experiment [3] is Insulin-like growth factor 1 receptor (Homo sapiens) (UniProt P08069). The experiment can be described thus: Inhibition of IGF1R (unknown origin) at 1 uM by ELISA method. The gist of the method:
(§1)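 Kinase profiling by ELISA kinase assay across a panel of tyrosine kinases, each tested at a single 1.0 µM compound concentration. Read-out is percent inhibition rate.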

Experiment [4] addresses Hepatocyte growth factor receptor (Homo sapiens, UniProt P08581). The experiment is described as follows: Inhibition of recombinant c-Met (unknown origin) using poly (Glu,Tyr)4:1 substrate incubated for 60 mins by ELISA method.
Experiment [5] addresses Macrophage-stimulating protein receptor (Homo sapiens) (UniProt Q04912). The experiment is described as follows: Inhibition of RON (unknown origin) at 1 uM by ELISA method. The method, boiled down:
as §1
On the technique in general: An ELISA detects its analyte on a solid surface through an enzyme-linked reagent.

In experiment [6] the target is Tyrosine-protein kinase receptor UFO (Homo sapiens) (UniProt P30530). The experiment can be described thus: Inhibition of AXL (unknown origin) at 1 uM by ELISA method. The gist of the method:
as §1

Experiment [7] has as its target Fibroblast growth factor receptor 1 (Homo sapiens) (UniProt P11362). The experiment is described as follows: Inhibition of FGFR1 (unknown origin) at 1 uM by ELISA method. The method, boiled down: as §1
Experiment [8] addresses Fibroblast growth factor receptor 2 (Homo sapiens) (UniProt P21802). The experiment can be described thus: Inhibition of FGFR2 (unknown origin) at 1 uM by ELISA method. The method, boiled down:
as §1

For experiment [9], the target named is ALK tyrosine kinase receptor (Homo sapiens) (UniProt Q9UM73). The experiment can be described thus: Inhibition of ALK (unknown origin) at 1 uM by ELISA method. The gist of the method:
as §1

The target of experiment [10] is Vascular endothelial growth factor receptor 1 (Homo sapiens) (UniProt P17948). The experiment is described as follows: Inhibition of FLT1 (unknown origin) at 1 uM by ELISA method. The gist of the method: as §1
Experiment [11] concerns the target Platelet-derived growth factor receptor alpha (Homo sapiens) (UniProt P16234). The experiment can be described thus: Inhibition of PDGFRalpha (unknown origin) at 1 uM by ELISA method. The method, boiled down:
as §1

Experiment [12] addresses Platelet-derived growth factor receptor beta (Homo sapiens) (UniProt P09619). The experiment is described as follows: Inhibition of PDGFRbeta (unknown origin) at 1 uM by ELISA method. The gist of the method:
as §1

In experiment [13] the target is Receptor tyrosine-protein kinase erbB-4 (Homo sapiens) (UniProt Q15303). The experiment is described as follows: Inhibition of ErbB4 (unknown origin) at 1 uM by ELISA method. The method, boiled down:
as §1

For experiment [14], the target named is Vascular endothelial growth factor receptor 2 (Homo sapiens) (UniProt P35968). The following applies: at 1 µM.
Experiment [15] concerns the target Proto-oncogene tyrosine-protein kinase Src (Homo sapiens) (UniProt P12931). The following applies: at 1 µM.
The target of experiment [16] is Tyrosine-protein kinase ABL1 (Homo sapiens) (UniProt P00519). The following applies: at 1 µM.
Experiment [17] deals with Macrophage-stimulating protein receptor (Homo sapiens) (UniProt Q04912). The experiment can be described thus: Inhibition of RON (unknown origin) at 0.1 uM by ELISA method.
The target in experiment [18] is Tyrosine-protein kinase receptor UFO (Homo sapiens) (UniProt P30530). The experiment is described as follows: Inhibition of AXL (unknown origin) at 0.1 uM by ELISA method.
Chain of Tyrosine-protein kinase receptor UFO (Homo sapiens) (P30530 whole entry): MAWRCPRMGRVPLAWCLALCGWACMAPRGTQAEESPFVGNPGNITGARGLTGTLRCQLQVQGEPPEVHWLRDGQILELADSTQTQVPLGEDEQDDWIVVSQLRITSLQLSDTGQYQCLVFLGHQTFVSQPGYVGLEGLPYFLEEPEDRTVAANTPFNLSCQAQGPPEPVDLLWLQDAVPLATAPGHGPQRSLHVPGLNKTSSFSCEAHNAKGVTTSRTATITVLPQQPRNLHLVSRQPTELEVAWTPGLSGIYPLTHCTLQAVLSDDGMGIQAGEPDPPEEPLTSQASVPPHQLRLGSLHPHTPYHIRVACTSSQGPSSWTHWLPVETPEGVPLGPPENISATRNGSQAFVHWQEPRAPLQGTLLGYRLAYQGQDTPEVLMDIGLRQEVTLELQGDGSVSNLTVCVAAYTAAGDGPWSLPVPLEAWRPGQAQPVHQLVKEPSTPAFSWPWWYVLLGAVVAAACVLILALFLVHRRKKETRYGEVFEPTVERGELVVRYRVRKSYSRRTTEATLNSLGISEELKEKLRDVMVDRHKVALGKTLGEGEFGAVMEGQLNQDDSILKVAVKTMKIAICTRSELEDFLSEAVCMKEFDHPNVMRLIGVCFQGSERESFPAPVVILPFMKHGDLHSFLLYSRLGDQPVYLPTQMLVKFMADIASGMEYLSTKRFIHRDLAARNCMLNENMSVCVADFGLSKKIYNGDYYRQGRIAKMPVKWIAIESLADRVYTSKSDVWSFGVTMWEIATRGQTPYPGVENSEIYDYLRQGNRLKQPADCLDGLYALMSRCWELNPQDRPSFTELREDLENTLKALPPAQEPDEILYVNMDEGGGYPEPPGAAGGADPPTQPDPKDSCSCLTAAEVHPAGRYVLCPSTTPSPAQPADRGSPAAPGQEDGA

Chain of Insulin-like growth factor 1 receptor (Homo sapiens) (P08069 31-736 limits assumed): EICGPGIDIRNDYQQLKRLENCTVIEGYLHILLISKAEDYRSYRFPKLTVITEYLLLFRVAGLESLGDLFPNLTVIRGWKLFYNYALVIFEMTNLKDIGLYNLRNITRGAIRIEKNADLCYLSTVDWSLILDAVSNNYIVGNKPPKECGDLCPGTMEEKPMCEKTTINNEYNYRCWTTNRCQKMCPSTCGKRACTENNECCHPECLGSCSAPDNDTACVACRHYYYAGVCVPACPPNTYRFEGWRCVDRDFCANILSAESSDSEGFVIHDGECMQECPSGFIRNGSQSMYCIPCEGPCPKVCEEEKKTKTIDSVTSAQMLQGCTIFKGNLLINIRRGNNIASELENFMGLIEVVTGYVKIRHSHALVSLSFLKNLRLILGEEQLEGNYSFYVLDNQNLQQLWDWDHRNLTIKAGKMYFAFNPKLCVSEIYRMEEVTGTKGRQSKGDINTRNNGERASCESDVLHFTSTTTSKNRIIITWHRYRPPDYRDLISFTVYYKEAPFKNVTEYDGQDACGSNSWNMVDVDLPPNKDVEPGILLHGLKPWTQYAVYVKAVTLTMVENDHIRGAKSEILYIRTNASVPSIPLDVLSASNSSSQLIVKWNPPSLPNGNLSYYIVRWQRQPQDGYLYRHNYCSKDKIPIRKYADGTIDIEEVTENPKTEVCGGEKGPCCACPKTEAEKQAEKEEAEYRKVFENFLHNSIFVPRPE
Chain of Insulin-like growth factor 1 receptor (Homo sapiens) (P08069 741-1367 limits assumed): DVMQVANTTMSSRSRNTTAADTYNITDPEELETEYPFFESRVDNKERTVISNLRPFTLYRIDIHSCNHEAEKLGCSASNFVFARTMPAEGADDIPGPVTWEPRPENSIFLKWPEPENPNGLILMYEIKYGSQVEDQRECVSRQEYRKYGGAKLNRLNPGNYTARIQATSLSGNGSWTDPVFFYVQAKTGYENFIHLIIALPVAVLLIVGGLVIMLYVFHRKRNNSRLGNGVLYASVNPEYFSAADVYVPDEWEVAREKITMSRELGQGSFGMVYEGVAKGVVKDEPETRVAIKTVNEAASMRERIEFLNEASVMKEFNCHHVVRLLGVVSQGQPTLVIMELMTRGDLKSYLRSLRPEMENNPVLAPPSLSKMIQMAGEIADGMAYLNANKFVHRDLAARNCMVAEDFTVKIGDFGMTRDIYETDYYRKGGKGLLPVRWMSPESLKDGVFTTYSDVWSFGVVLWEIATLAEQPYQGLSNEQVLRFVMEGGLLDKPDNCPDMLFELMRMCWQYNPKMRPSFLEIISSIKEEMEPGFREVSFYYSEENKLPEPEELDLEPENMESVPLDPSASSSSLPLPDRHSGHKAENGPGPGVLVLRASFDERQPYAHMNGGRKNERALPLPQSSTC
Chain of Platelet-derived growth factor receptor alpha (Homo sapiens) (P16234 whole entry): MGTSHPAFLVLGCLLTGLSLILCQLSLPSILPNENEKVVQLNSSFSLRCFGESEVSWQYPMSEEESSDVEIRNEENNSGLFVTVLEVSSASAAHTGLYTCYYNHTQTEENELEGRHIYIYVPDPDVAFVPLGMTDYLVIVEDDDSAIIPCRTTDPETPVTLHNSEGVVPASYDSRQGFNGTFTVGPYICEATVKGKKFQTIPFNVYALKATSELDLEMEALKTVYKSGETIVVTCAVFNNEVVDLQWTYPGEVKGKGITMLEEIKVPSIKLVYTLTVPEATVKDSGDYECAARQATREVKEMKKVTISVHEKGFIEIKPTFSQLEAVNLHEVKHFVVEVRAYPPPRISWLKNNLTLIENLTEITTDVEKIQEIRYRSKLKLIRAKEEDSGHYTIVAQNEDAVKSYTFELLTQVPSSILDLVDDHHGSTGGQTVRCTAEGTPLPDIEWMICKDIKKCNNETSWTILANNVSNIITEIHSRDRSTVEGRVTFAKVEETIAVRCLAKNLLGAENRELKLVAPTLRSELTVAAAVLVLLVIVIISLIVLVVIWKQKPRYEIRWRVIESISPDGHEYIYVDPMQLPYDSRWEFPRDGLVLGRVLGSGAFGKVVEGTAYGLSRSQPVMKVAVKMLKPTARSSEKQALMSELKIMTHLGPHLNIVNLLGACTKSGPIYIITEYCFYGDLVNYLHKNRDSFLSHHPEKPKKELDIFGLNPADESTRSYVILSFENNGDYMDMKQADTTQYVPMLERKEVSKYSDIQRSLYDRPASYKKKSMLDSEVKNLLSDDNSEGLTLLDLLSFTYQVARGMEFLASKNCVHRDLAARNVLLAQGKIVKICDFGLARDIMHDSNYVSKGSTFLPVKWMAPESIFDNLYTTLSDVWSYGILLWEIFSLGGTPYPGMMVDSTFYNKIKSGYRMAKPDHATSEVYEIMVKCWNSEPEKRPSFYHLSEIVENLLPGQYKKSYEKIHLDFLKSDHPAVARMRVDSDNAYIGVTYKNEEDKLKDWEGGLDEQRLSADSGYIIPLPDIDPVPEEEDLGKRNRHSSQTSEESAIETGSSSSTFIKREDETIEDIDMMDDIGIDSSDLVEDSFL
Chain of Fibroblast growth factor receptor 1 (Homo sapiens) (P11362 22-822 limits assumed): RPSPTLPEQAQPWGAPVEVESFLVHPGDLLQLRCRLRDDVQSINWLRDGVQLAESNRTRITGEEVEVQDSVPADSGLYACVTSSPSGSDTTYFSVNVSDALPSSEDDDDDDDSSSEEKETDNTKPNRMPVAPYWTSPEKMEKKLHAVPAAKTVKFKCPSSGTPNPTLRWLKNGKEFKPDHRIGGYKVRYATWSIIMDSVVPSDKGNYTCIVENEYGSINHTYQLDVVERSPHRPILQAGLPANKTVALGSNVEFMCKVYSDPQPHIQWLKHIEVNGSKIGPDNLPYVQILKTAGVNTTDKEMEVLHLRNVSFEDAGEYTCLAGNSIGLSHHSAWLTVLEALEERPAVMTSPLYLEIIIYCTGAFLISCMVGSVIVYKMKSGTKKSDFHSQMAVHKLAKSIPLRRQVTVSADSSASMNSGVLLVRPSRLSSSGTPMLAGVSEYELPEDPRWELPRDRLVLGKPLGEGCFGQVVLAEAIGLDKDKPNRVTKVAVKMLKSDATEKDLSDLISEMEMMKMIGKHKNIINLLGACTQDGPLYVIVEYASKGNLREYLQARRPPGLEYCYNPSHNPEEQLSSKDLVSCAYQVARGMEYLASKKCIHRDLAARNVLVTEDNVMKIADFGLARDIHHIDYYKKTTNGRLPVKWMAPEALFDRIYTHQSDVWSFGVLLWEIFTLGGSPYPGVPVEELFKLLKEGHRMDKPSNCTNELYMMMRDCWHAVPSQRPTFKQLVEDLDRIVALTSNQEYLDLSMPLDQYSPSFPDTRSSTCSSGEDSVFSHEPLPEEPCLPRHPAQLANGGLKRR
Chain of Proto-oncogene tyrosine-protein kinase Src (Homo sapiens) (P12931 2-536 limits assumed): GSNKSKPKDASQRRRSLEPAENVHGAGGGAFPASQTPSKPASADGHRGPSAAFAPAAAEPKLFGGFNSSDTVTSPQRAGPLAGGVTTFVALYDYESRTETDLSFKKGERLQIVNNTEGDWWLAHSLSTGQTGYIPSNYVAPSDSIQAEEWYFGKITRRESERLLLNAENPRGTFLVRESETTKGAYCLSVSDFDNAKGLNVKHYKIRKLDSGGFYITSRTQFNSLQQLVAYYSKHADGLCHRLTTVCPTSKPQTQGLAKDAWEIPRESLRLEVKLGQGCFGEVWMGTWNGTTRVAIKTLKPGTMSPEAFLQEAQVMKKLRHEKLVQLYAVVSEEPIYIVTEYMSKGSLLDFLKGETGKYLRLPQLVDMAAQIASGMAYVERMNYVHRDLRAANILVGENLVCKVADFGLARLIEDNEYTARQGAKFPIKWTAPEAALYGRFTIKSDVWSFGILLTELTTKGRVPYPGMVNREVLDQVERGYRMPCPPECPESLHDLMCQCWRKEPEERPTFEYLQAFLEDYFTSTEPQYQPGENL

Take `COc1cc(CCc2cc(NC(=O)c3ccc(N4C[C@@H](C)N[C@@H](C)C4)cc3)n[nH]2)cc(OC)c1`: in experiment [1], the inhibition (in general, the share of the control response that was lost under treatment) was 95.1%.

For `O=C(Nc1ccc(Oc2nc3c([nH]c(=O)n3Cc3ccc(O)cc3)c3ncccc23)c(F)c1)c1cccn(-c2ccc(F)cc2)c1=O`, the IC50 (in general, the concentration that gives 50% inhibition) in experiment [2] is greater than 50 µM.

For the molecule `Nc1ncnc2c1c(-c1cccc(OCc3ccccc3)c1)cn2C1CC(CN2CCC2)C1` (stereo not drawn), in experiment [3], the inhibition was determined as 56.6%.

Consider `O=C(Nc1ccc(F)cc1)C1(C(=O)Nc2ccc(Oc3ccnc4[nH]c(=O)[nH]c34)c(F)c2)CC1`, for which the IC50 in experiment [4] amounted to 0.209 µM; in experiment [2], 0.24 µM. The inhibition in experiment [5] turned out to be 43.2%; in [6], 41.6%; in [7], 7.4%; in experiment [8] it was 37.2%; in [9], 2.5%; in experiment [10], 13.3%. Besides, the inhibition in experiment [3] turned out to be 33.6%; in [11], 22.6%; in experiment [12], 0%; in experiment [13] it was 24.3%; in [14], 0%; in [15], 0%. In [16], this molecule yielded an inhibition of 0%.

Consider `CN1CCC(Cn2c(=O)[nH]c3c4ncccc4c(Oc4ccc(NC(=O)c5cccn(-c6ccc(F)cc6)c5=O)cc4F)nc32)CC1`, for which half-maximal inhibition in [2] (IC50) required 19.8 µM.

For `COc1cc2nccc(Oc3ccc(NC(=O)C4(C(=O)Nc5ccc(F)cc5)CC4)cc3)c2cc1OC`, the inhibition in experiment [17] and in experiment [18] was 100% in each case.

In the case of `O=C(Nc1ccc(F)cc1)C1(C(=O)Nc2ccc(Oc3ccnc4c3nc3n4CCCC3)c(F)c2)CC1`, the IC50 in experiment [4] is 0.26 µM; in experiment [2], greater than 10 µM.

For `CCN(CC)CCNC(=O)c1c(C)[nH]c(/C=C2\C(=O)Nc3ccc(F)cc32)c1C`, the inhibition in experiment [10] worked out at 66.6%; in experiment [11] it was 68.4%.

The molecule `O=C(Nc1ccc(Oc2nc3c([nH]c(=O)n3CCN3CCNCC3)c3ncccc23)c(F)c1)c1cccn(-c2ccc(F)cc2)c1=O` returned an IC50 in [2] greater than 50 µM.

Molecule `Nc1c(Oc2ccc(NC(=O)C3(C(=O)Nc4ccc(F)cc4)CC3)cc2F)ccnc1NC(=O)CCl` yielded an IC50 in experiment [2] of less than 10 µM.

Take `Nc1nccc(Oc2ccc(NC(=O)C3(C(=O)Nc4ccc(F)cc4)CC3)cc2F)c1NCC(=O)O`: the IC50 in [2] is less than 10 µM.
